Source: PubChem (several laboratories)
ABCB6 inh 2 = blocks the human ABCB6 transporter; fluorescence ratio to DMSO, % at 10 µM; actives 0.19% (n = 360,000); K562-ABCB6 porphyrin accumulation, flow cytometry, 1 h; active compounds read low; AID 602162;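 active means fluorescence ratio to DMSO below 75%, the collection mean minus 3 SD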;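 further: signal is porphyrin accumulated inside mitochondria; 100% equals median channel fluorescence of DMSO control wells; lower ratio means ABCB6 inhibition with less porphyrin fluorescence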
V-ATPase pH = alters yeast V-ATPase proton transport. S. cerevisiae, pHLuorin cytosolic pH fluorescence. response, % at 10 µM. actives 0.37% (n = 350,000). AID 504577; in the data active means response mostly above about 7.3%, no sharp cut-off; inactive means mostly below about 5.4%; further: actives read high
Dynein transport = blocks dynein driven cargo transport along microtubules | 3617.4 mouse cells, GR-EGFP nuclear translocation imaging; test concentration mostly 20 µM; stimulated with dexamethasone, 1 µM; active compounds read low | z-score, hits read low | actives 0.47% (n = 220,000);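 active means plate z-score of nuclear minus cytoplasmic receptor signal below a set negative limit, without overly bright fluorescence or cell loss, cut at about -3.5 in these data, passing the limit was not always enough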;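 further: z-score of nuclear minus cytoplasmic ring GR-EGFP intensity difference per well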
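Medium: Induction medium lacking tetracycline, stripped serum | Probe or stimulus: 1.0 µM final dexamethasone stimulus | Schedule: 48 h induction, then 1 h compound, then 30 min agonist, 37 °C | Signal: Automated 10x imaging of fixed Hoechst-stained cells | Evaluation: Per-cell GR-EGFP intensity, nucleus versus surrounding cytoplasmic ring, well-averaged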
p-CIP stab down = p/CIP protein destabilization; Q05BA5; F442A p/CIP-EGFP cells, EGFP fluorescence, 16 h; decrease of EGFP signal, % at 10 µM; actives 0.01% (n = 290,000); AID 1984;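 active means EGFP signal decrease of at least 30% at 10 µM or well 3 SD below plate mean, unless failing retest; inactive means the rest, including hits failing retest or dose response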
Cl transport mod = modulates chloride dependent transport by human KCC2 | KCC2 cells, thallium flux FluoZin-2 fluorescence | B-score of Tl+ flux slope (higher = more flux/activation; lower = inhibition) at 10 µM | actives 2.2% (n = 190,000);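 active means thallium flux slope and its plate-corrected score both differing from the plate sample mean at a set confidence after two filtering rounds, in either direction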;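 further: slope of fluorescence scaled to starting intensity during 10 to 20 s after thallium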
* marks the source's active call; other numbers are inactive results; i = inactive; · = not tested or not shown. The sample as a whole holds a higher share of hits than the screen did.

SMILES	ABCB6 inh 2	V-ATPase pH	Dynein transport	p-CIP stab down	Cl transport mod
O=C(NNC(=S)NC(=O)c1ccccc1[N+](=O)[O-])c1ccccc1[N+](=O)[O-]	98	-2	0.73	0	-0.41
COc1ccc(OC)c(/C=C2\SC(=S)N(NS(=O)(=O)c3ccccc3)C2=O)c1	98	-3	·	2	·
C=CCOn1c(=O)c(-c2ccc(OCC)cc2)[n+]([O-])c2ccccc21	110	2	·	-7	·
Cc1cc(C)n(-c2ccc(C(=O)NCC(c3ccco3)N3CCCC3)cc2)n1 (stereo not drawn)	100	16*	·	·	·
Cc1onc(-c2ccccc2)c1C(=O)NC(=S)Nc1sc2c(c1C#N)CCCC2	99	-3	0.34	3	23*
COc1ccc(OC)c(S(=O)(=O)Nc2ccc(Oc3ccccc3)cc2)c1	96	13*	-0.24	0	-0.35
CCOC(=O)c1sc2ncnc(NCc3ccco3)c2c1C	103	7	-0.41	-16	128*
CC1(Oc2ccc(CC#N)cc2)CCN(Cc2ccccc2OC(F)F)C1 (stereo not drawn)	101	·	·	·	·
COc1cc(/C=C2\SC(=S)NC2=O)ccc1OS(=O)(=O)c1ccccc1	·	·	-0.23	4	80*
Cc1ccc(-c2nnc(SCC(=O)NC(=O)Nc3ccc(C)cc3C)n2N)cc1	96	3	-0.27	10	0.62
CN(C(=S)NC(=O)c1ccccc1Br)C1CCCCC1	99	-3	-0.081	-5	31*
CCOC(=O)C1(CC2CCCCO2)CCN(S(=O)(=O)c2cccc(F)c2)CC1 (stereo not drawn)	95	-2	1.6	-12	-0.51
C[C@H](CO)N1C[C@H](C)[C@H](CN(C)S(C)(=O)=O)Oc2c(cccc2N(C)C)C1=O	93	3	·	·	·
COc1ccc(C2c3ccc(O)cc3Oc3ncn4nc(-c5ccncc5)nc4c32)cc1OC (stereo not drawn)	99	2	0.87	-10	-1.6
O=C(NCc1ccccc1Cl)C1CCN(S(=O)(=O)N2CCC3(CC2)OCCO3)CC1	95	7	-0.91	-6	·
CCOc1ccc(S(=O)(=O)N2CCC(C(N)=O)CC2)c2ccccc12	79	22*	-0.43	-1	·
CC[C@@H]1C(c2ccc(F)cc2)=NN(c2ccc(Br)cc2)[C@H]1C(=O)N1CCOC1=O	104	-2	·	·	·
Cc1cc(C)nc(SCC(=O)Nc2nc(-c3ccccc3)c(-c3ccccc3)o2)n1	98	-3	0.13	8	-1.4
O=C1NN(c2ccc(Cl)c(Cl)c2)C(=O)/C1=C/c1cccc(OC(=O)c2cccs2)c1	·	·	-3.8*	-2	-1.2
O=C(c1ccc(F)cc1)C1CCN(CCn2c(=S)[nH]c3ccccc3c2=O)CC1	·	·	·	-12	7*
CC(C)c1ccc(C2NC(=S)NC3=C2C(=O)CCC3)cc1 (stereo not drawn)	69*	0	-0.63	5	-0.71
CN(C)S(=O)(=O)c1cc(NC(=O)CSc2cccc[n+]2[O-])ccc1Cl	99	0	·	·	·
COc1ccc(C)cc1NC(=O)C(=O)NNC(=O)c1ccco1	98	2	·	-6	21*
CN(Cc1ccccc1)C(=S)NC(=O)c1cccs1	96	-1	·	0	·
COc1ccc(OC)c(CN2C(=O)c3ccccc3C2c2nnnn2-c2ccc3c(c2)OCCO3)c1 (stereo not drawn)	98	·	·	·	·
SMILES	ABCB6 inh 2	V-ATPase pH	Dynein transport	p-CIP stab down	Cl transport mod
CCOc1ccc(-c2nc(C#N)c(N3CCOCC3)o2)cc1	99	-1	-0.51	-3	·
O=C1CSC(=Nc2ccc(F)cc2)N1	100	-6	·	-5	·
CC(NNC(=S)N1CCCCCC1)c1ccc2ccccc2n1 (stereo not drawn)	98	·	·	·	·
Cc1ccc(NC(=O)CN(C)C(=O)c2cccc(-n3cccc3)c2)cc1	100	-3	·	·	·
CCCc1nc2c(C)cc(Br)cn2c1Cc1ccc(OC)cc1C	93	·	·	·	·
CCOc1cc(OCC)cc(C(=O)N2CCC[C@H]2C(=O)N2CCC[C@H]2C(=O)NCc2ccccn2)c1	98	·	·	·	·
Cc1ncoc1C(=O)N1CCCC(C(=O)c2cccc(OC(C)C)c2)C1 (stereo not drawn)	99	0	1.8	7	-0.55
O=C(NC(=S)N1CCN(c2ccc(Cl)cc2[N+](=O)[O-])CC1)c1ccco1	99	0	-0.52	-20	17*
C=CCN(CC=C)C(=S)NC(=O)/C=C/c1ccc(C)cc1	102	-4	-0.84	-12	15*
CCC(NC(=O)Nc1nnc(C(F)(F)F)s1)(C(F)(F)F)C(F)(F)F	102	-4	0.2	30*	·
CCCCCC/C(C)=C1/SC(=S)NC1=O	103	-4	0.21	-15	53*
O=C(NC(=S)NCc1ccc(-c2nc3ccccc3s2)cc1)c1ccco1	92	2	0.032	-12	6.4*
Cc1cc(C)cc(C(=O)/C=C2\NC(=O)CS2)c1	98	-1	-0.73	-1	6.4*
